Laboratory results published in ChEMBL document CHEMBL5303300, “EUbOPEN Chemogenomics Library - Multiplex” (2023).
Where “and” joins values, the source holds several entries; their conditions need not be identical. Identical values can stand only once.

How the values were obtained:
HEK-293T = experiment: Multiplex assay against HEK293T; type: toxicity, cell-based; conditions: human, number of replicates 2
How it was run: (§1)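 Live cells were stained at seeding with Hoechst33342, BioTracker Green Microtubule Cytoskeleton Dye, MitoTracker Red and Annexin V Alexa Fluor 680. Following compound addition, they were imaged on a CQ1 microscope at 37°C and 5% CO2 and gated by CellPathfinder machine learning into Hoechst high-intensity objects or normal cells, with normal cells split into healthy, pyknosed or fragmented nuclei and pyknosed cells into mitotic or apoptotic. Tubulin, mitochondrial-mass and membrane-permeability phenotypes are per cents of healthy-nucleus cells.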

U2OS = experiment: Multiplex assay against U2OS; type: toxicity, cell-based; conditions: human, number of replicates 2; how it was run: as §1
[1] = 12 h, 1 µM, compound concentration 1 uM
[2] = 12 h, 10 µM, compound concentration 10 uM
[3] = 24 h, 1 µM, compound concentration 1 uM
[4] = 24 h, 10 µM, compound concentration 10 uM
[5] = 48 h, 1 µM, compound concentration 1 uM
[6] = 48 h, 10 µM, compound concentration 10 uM

SMILES: CC(C)N1CCN(Cc2cnc(-c3cc(-c4cccc5[nH]ccc45)cc4[nH]ncc34)o2)CC1 [NEMIRALISIB]
- Population Apoptotic (%) (HEK-293T; [1]): 45% and 59%
- Population Fragmented Nuclei (%) (HEK-293T; [1]): 5% and 3%
- Population Healthy Nuclei (%) (HEK-293T; [1]): 77% and 74%
- Population Hoechst High Intensity Objects (%) (HEK-293T; [1]): 12% and 13%
- Population Membrane Permeable-Phenotype (%) (HEK-293T; [1]): 4% and 2%
- Population Mitochondria Different-Phenotype (%) (HEK-293T; [1]): 18% and 22%
- Population Mitotic Cells (%) (HEK-293T; [1]): 54% and 40%
- Population Normal (%) (HEK-293T; [1]): 87% and 86%
- Population Pyknosed Nuclei (%) (HEK-293T; [1]): 16% and 21%
- Population Tubulin-Different-Phenotype (%) (HEK-293T; [1]): 69% and 70%
- Total Cell Count (HEK-293T; [1]): 748 and 665
- Population Apoptotic (%) (HEK-293T; [2]): 62% and 64%
- Population Fragmented Nuclei (%) (HEK-293T; [2]): 2% and 3%
- Population Healthy Nuclei (%) (HEK-293T; [2]): 87% and 84%
- Population Hoechst High Intensity Objects (%) (HEK-293T; [2]): 11% and 7%
- Population Membrane Permeable-Phenotype (%) (HEK-293T; [2]): 5% and 3%
- Population Mitochondria Different-Phenotype (%) (HEK-293T; [2]): 46% and 61%
- Population Mitotic Cells (%) (HEK-293T; [2]): 37% and 35%
- Population Normal (%) (HEK-293T; [2]): 88% and 92%
- Population Pyknosed Nuclei (%) (HEK-293T; [2]): 9% and 12%
- Population Tubulin-Different-Phenotype (%) (HEK-293T; [2]): 98%
- Total Cell Count (HEK-293T; [2]): 425 and 404
- Population Apoptotic (%) (HEK-293T; [3]): 52% and 61%
- Population Fragmented Nuclei (%) (HEK-293T; [3]): 10% and 6%
- Population Healthy Nuclei (%) (HEK-293T; [3]): 75% and 74%
- Population Hoechst High Intensity Objects (%) (HEK-293T; [3]): 9% and 11%
- Population Membrane Permeable-Phenotype (%) (HEK-293T; [3]): 2%
- Population Mitochondria Different-Phenotype (%) (HEK-293T; [3]): 7% and 8%
- Population Mitotic Cells (%) (HEK-293T; [3]): 47% and 38%
- Population Normal (%) (HEK-293T; [3]): 90% and 88%
- Population Pyknosed Nuclei (%) (HEK-293T; [3]): 13% and 19%
- Population Tubulin-Different-Phenotype (%) (HEK-293T; [3]): 40% and 42%
- Total Cell Count (HEK-293T; [3]): 1140 and 951
- Population Apoptotic (%) (HEK-293T; [4]): 50% and 57%
- Population Fragmented Nuclei (%) (HEK-293T; [4]): 3%
- Population Healthy Nuclei (%) (HEK-293T; [4]): 85% and 78%
- Population Hoechst High Intensity Objects (%) (HEK-293T; [4]): 18% and 14%
- Population Membrane Permeable-Phenotype (%) (HEK-293T; [4]): 3%
- Population Mitochondria Different-Phenotype (%) (HEK-293T; [4]): 39% and 57%
- Population Mitotic Cells (%) (HEK-293T; [4]): 50% and 42%
- Population Normal (%) (HEK-293T; [4]): 81% and 85%
- Population Pyknosed Nuclei (%) (HEK-293T; [4]): 11% and 17%
- Population Tubulin-Different-Phenotype (%) (HEK-293T; [4]): 94% and 96%
- Total Cell Count (HEK-293T; [4]): 468 and 473
- Population Apoptotic (%) (HEK-293T; [5]): 21% and 33%
- Population Fragmented Nuclei (%) (HEK-293T; [5]): 17% and 10%
- Population Healthy Nuclei (%) (HEK-293T; [5]): 78% and 84%
- Population Hoechst High Intensity Objects (%) (HEK-293T; [5]): 10%
- Population Membrane Permeable-Phenotype (%) (HEK-293T; [5]): 6% and 2%
- Population Mitochondria Different-Phenotype (%) (HEK-293T; [5]): 0% and 1%
- Population Mitotic Cells (%) (HEK-293T; [5]): 78% and 66%
- Population Normal (%) (HEK-293T; [5]): 89%
- Population Pyknosed Nuclei (%) (HEK-293T; [5]): 4%
- Population Tubulin-Different-Phenotype (%) (HEK-293T; [5]): 19%
- Total Cell Count (HEK-293T; [5]): 2776 and 2131
- Population Apoptotic (%) (HEK-293T; [6]): 51% and 60%
- Population Fragmented Nuclei (%) (HEK-293T; [6]): 8% and 7%
- Population Healthy Nuclei (%) (HEK-293T; [6]): 84% and 85%
- Population Hoechst High Intensity Objects (%) (HEK-293T; [6]): 11% and 15%
- Population Membrane Permeable-Phenotype (%) (HEK-293T; [6]): 6% and 7%
- Population Mitochondria Different-Phenotype (%) (HEK-293T; [6]): 28% and 18%
- Population Mitotic Cells (%) (HEK-293T; [6]): 48% and 40%
- Population Normal (%) (HEK-293T; [6]): 88% and 84%
- Population Pyknosed Nuclei (%) (HEK-293T; [6]): 6% and 7%
- Population Tubulin-Different-Phenotype (%) (HEK-293T; [6]): 86% and 80%
- Total Cell Count (HEK-293T; [6]): 815 and 665
- Population Apoptotic (%) (U2OS; [1]): 42% and 80%
- Population Fragmented Nuclei (%) (U2OS; [1]): 12% and 2%
- Population Healthy Nuclei (%) (U2OS; [1]): 70% and 85%
- Population Hoechst High Intensity Objects (%) (U2OS; [1]): 0%
- Population Membrane Permeable-Phenotype (%) (U2OS; [1]): 0% and 1%
- Population Mitochondria Different-Phenotype (%) (U2OS; [1]): 3% and 0%
- Population Mitotic Cells (%) (U2OS; [1]): 57% and 20%
- Population Normal (%) (U2OS; [1]): 100% and 99%
- Population Pyknosed Nuclei (%) (U2OS; [1]): 17% and 11%
- Population Tubulin-Different-Phenotype (%) (U2OS; [1]): 53% and 72%
- Population Apoptotic (%) (U2OS; [2]): 69% and 57%
- Population Fragmented Nuclei (%) (U2OS; [2]): 13%
- Population Healthy Nuclei (%) (U2OS; [2]): 62% and 65%
- Population Hoechst High Intensity Objects (%) (U2OS; [2]): 0%
- Population Membrane Permeable-Phenotype (%) (U2OS; [2]): 15% and 8%
- Population Mitotic Cells (%) (U2OS; [2]): 30% and 42%
- Population Normal (%) (U2OS; [2]): 100%
- Population Pyknosed Nuclei (%) (U2OS; [2]): 24% and 20%
- Population Tubulin-Different-Phenotype (%) (U2OS; [2]): 18% and 30%
- Population Apoptotic (%) (U2OS; [3]): 60% and 80%
- Population Fragmented Nuclei (%) (U2OS; [3]): 4% and 3%
- Population Healthy Nuclei (%) (U2OS; [3]): 72% and 87%
- Population Hoechst High Intensity Objects (%) (U2OS; [3]): 0%
- Population Membrane Permeable-Phenotype (%) (U2OS; [3]): 0% and 1%
- Population Mitochondria Different-Phenotype (%) (U2OS; [3]): 0% and 2%
- Population Mitotic Cells (%) (U2OS; [3]): 40% and 19%
- Population Normal (%) (U2OS; [3]): 100% and 99%
- Population Pyknosed Nuclei (%) (U2OS; [3]): 22% and 9%
- Population Tubulin-Different-Phenotype (%) (U2OS; [3]): 59% and 78%
